A word on the IC50: it is the concentration needed to halve the response being measured.

The text below walks through data of publication PMC3546530 (Cancer prevention research (Philadelphia, Pa.), 2012).

In assay [1] the test system is β-catenin in HCT 116 cells. Description: β-Catenin levels. The format is cell-based, human. Conditions: HCT 116, 100 μmol/L. The method in brief:
(§1)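 Cells were lysed in ice-cold membrane lysis buffer (Triton X-100, MgCl2, KCl, DTT, HEPES, NaF, protease inhibitors) or in nuclear lysis buffer (HEPES, NaCl, EDTA, 25% glycerol). Nuclear lysates were kept at 4° C with vortexing every 5 min for 1 h, then centrifuged. Protein was measured by Lowry, separated by 12% SDS-PAGE and moved to nitrocellulose. Blots were blocked in 5% BSA/0.05% Tween 20, probed with primary antibody overnight at 4° C and HRP secondary for 1 h, and read by ECL.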

Assay [2] deals with intracellular cGMP in HEK293 cells. In words: Intracellular cGMP levels. To be noted: HEK293, 50 μmol/L SNP plus 1, 3, or 10 μmol/L compound. The class given is cell-based, human.
The target of a further assay is PDE1C (Homo sapiens, UniProt Q14123). Description: Recombinant PDE isozyme assay. The class given is biochemical. The method in brief: (§2)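 Purified recombinant human PDE isozymes were assayed by IMAP fluorescence polarization, in which binding of hydrolysed nucleotide to immobilised metal complexes raises polarization.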
Assay [3] relates to HCT 116 colon tumor cells. In words: Apoptosis assay. Conditions: 24 hours, vehicle 3%. The format is cell-based, human. The method in brief: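 HCT 116 cells were seeded at 1 × 10^6 per 10-cm dish and grown 48 h, then treated with test compound or vehicle for 24 h. Floating and attached cells were pooled, fixed in 10% neutral buffered formalin on ice for 15 min, and stained for DNA strand breaks by APO-BrdU TUNEL with AlexaFluor-488. TUNEL-positive cells were counted by flow cytometry, ≥5,000 events, in triplicate.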

A further assay addresses PDE1A (Homo sapiens, UniProt P54750). In words: Recombinant PDE isozyme assay. The format is biochemical. Summed up: as §2
In the next assay the test system is survivin in HT-29 cells. Description: Survivin expression. Conditions: 10 μmol/L, slightly longer duration than β-catenin decrease. The class given is cell-based, human. Summed up:
as §1

The target of a further assay is PDE7A (Homo sapiens, UniProt Q13946). In words: Recombinant PDE isozyme assay. The class given is biochemical. Summed up: as §2
For another assay, the target named is purified ovine COX-1 (Ovis aries, UniProt P05979). Description: COX-1 colorimetric activity assay. The format is biochemical.
For assay [4], the system named is HT-29, SW480, and HCT 116 colon tumor cell lines. In words: Growth assay. The format is cell-based. To be noted: Homo sapiens, 72 h, read-out: growth inhibition IC50. Summed up:
(§3)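 Colon tumor cells were kept in RPMI-1640 with 5% FBS and 4 mmol/L glutamine at 37° C, 5% CO2. They were plated at 5,000 per well, left to adhere overnight, and exposed for 72 h to a 2-log range of test compound. Viability was measured as ATP content by CellTiter-Glo, relative to vehicle.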

The subject of assay [5] is nuclear β-catenin in HT-29 cells. In words: Nuclear β-catenin levels. The class given is cell-based, human. Summed up:
as §1

The test system of assay [6] is LPS-stimulated U937 promonocytic cells. Description: PGE2 production assay. The format is cell-based, human. Summed up: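 U937 promonocytic cells were differentiated with 10 nmol/L PMA for 48 h, washed, and plated at 1.0 × 10^6 cells per well to adhere overnight. They were stimulated with 10 μg/mL LPS and treated with test compound for 24 h. PGE2 in supernatants was measured by HTRF competitive FRET between a PGE2–d2 conjugate and an anti-PGE2 antibody.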

In a further assay the target is PDE2A (Homo sapiens, UniProt O00408). In words: Recombinant PDE isozyme assay. The format is biochemical.
PDE2A, sequence (O00408 whole entry): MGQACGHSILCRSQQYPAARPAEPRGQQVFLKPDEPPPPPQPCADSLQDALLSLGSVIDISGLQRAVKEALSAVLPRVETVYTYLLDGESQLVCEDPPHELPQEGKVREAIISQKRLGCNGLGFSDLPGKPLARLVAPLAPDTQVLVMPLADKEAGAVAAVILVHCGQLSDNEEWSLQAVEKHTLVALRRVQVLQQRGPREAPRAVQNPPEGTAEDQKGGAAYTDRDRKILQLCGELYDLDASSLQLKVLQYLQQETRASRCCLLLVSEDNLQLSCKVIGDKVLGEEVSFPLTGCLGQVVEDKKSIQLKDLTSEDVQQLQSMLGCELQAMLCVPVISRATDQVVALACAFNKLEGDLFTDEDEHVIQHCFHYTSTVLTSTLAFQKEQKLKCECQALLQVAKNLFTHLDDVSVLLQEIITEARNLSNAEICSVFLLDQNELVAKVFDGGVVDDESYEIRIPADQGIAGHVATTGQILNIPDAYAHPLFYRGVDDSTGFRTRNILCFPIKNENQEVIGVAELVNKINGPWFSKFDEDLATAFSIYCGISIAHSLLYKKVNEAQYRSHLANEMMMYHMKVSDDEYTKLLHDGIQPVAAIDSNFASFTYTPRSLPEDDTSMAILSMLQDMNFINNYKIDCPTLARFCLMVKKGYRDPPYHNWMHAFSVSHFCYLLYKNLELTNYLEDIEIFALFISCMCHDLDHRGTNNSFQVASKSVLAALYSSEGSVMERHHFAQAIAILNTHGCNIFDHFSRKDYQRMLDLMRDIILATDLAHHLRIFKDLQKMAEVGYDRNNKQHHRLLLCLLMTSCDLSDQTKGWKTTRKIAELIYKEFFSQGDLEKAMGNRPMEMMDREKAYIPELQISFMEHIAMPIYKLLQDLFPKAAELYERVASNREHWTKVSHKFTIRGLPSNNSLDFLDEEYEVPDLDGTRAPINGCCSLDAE
The target of a further assay is PDE3B (Homo sapiens, UniProt Q13370). Description: Recombinant PDE isozyme assay. The class given is biochemical. Summed up: as §2
PDE3B, sequence (Q13370 whole entry): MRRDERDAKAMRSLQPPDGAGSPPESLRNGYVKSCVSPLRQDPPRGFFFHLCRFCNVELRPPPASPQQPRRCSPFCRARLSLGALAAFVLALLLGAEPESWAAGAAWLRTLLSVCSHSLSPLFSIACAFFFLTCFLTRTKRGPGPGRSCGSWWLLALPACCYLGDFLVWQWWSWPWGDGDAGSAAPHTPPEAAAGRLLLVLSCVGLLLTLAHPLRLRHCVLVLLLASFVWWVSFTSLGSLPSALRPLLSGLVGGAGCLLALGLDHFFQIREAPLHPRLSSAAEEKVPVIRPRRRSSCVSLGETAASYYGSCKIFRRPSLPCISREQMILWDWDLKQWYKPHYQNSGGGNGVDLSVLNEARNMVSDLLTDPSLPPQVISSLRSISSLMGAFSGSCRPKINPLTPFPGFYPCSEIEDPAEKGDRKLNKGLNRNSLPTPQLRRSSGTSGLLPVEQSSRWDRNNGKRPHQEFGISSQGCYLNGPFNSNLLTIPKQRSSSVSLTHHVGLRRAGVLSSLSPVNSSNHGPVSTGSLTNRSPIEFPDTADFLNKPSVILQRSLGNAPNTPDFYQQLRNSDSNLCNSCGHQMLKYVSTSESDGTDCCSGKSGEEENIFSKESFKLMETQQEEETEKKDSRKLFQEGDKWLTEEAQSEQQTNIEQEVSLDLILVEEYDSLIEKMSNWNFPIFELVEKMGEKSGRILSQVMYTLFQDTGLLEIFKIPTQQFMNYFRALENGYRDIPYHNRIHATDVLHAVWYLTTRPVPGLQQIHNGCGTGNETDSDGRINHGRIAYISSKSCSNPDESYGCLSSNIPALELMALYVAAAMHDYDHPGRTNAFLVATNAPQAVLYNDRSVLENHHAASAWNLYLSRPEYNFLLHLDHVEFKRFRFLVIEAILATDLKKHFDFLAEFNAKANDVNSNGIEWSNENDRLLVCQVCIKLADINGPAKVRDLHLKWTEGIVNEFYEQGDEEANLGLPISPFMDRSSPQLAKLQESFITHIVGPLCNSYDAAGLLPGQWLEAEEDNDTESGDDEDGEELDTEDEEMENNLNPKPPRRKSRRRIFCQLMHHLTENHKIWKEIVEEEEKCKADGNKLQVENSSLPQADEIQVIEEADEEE
The subject of a further assay is HT-29 colon tumor cells. Description: Growth assay. The class given is cell-based. Conditions: Homo sapiens, HT-29, read-out: growth inhibition IC50. Summed up: as §3
Assay [7] has as its system cleaved caspase-3 in HT-29 cells. Description: Caspase-3 cleavage. The class given is cell-based, human. Conditions: HT-29, 10 μmol/L. The method in brief:
as §1

A further assay concerns the target PDE9A (Homo sapiens, UniProt O76083). Description: Recombinant PDE isozyme assay. The format is biochemical. Summed up:
as §2

The next assay deals with PDE3A (Homo sapiens, UniProt Q14432). Description: Recombinant PDE isozyme assay. The format is biochemical. The method in brief: as §2
PDE3A, sequence (Q14432 whole entry): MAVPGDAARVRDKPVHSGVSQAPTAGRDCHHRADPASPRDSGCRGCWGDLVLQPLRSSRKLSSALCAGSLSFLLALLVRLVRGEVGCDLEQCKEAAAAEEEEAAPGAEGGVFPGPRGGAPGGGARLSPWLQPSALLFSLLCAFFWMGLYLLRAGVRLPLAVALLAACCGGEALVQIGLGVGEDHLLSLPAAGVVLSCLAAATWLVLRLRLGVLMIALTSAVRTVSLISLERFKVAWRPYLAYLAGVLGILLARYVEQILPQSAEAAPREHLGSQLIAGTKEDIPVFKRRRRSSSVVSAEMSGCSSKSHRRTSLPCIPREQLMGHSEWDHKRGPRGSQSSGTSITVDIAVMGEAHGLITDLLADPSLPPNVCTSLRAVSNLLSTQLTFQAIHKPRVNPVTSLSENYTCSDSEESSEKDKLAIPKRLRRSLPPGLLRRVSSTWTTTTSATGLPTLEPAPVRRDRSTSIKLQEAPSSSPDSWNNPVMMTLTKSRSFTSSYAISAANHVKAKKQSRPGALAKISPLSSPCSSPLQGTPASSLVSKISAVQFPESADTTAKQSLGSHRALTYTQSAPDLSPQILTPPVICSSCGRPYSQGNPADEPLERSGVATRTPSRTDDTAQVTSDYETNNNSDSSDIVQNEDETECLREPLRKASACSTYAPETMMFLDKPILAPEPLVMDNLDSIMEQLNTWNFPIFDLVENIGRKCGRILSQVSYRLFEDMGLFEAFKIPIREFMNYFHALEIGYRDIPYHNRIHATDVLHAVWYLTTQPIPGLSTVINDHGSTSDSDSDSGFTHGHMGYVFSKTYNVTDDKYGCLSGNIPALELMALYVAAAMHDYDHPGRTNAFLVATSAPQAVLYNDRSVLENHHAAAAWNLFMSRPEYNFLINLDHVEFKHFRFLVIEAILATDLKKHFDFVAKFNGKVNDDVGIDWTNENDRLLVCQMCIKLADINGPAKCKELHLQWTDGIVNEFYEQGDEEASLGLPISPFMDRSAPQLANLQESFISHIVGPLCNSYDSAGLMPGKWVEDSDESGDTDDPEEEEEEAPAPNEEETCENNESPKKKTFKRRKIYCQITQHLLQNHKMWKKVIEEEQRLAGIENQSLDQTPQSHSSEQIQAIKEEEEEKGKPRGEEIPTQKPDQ
In assay [8] the test system is HCT 116 colon tumor cells. Description: Proliferation assay. The class given is cell-based. To be noted: Homo sapiens, HCT-116, 24 h, read-out: inhibition of cell proliferation. The method in brief: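 HCT 116 cells were seeded at 1.5 × 10^6 per 10-cm dish overnight, then serum-starved for 24 h. Test compound or vehicle (0.1% DMSO) was added in RPMI-1640 with 5% serum for 4 h, followed by 16 μmol/L EdU (final) for a further 18 h. EdU incorporation was read with Click-iT Alexa Fluor 488 by flow cytometry, ≥5,000 events, in triplicate.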

For assay [9], the system named is β-catenin–mediated Tcf transcriptional activity in HCT 116 cells. In words: TOP/FOP-flash Tcf luciferase reporter assay. To be noted: HCT 116, 24 hours. The format is cell-based, human. The method in brief: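 HCT 116 cells in 24-well plates were cotransfected with 0.1 μg TOP-flash (wild-type Tcf sites) or FOP-flash (mutated sites, nonspecific control) plus 0.1 μg β-galactosidase vector. After 24 h treatment with test compound, luciferase activity was measured and normalised to β-galactosidase activity.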
In general terms: In a reporter assay the amount or activity of a reporter protein is the signal.

The next assay deals with PDE6C (Homo sapiens, UniProt P51160). In words: Recombinant PDE isozyme assay. The format is biochemical. Summed up: as §2
Assay [10] concerns HCT 116 colon tumor cells. In words: Growth assay. The class given is cell-based. Conditions: Homo sapiens, HCT-116, read-out: growth inhibition IC50. The method in brief:
as §3

In assay [11] the test system is normal fetal human colonocytes (FHC). In words: Growth assay. The class given is cell-based.
Another assay deals with PDE8A (Homo sapiens, UniProt O60658). In words: Recombinant PDE isozyme assay. The class given is biochemical. The method in brief: as §2
In assay [12] the target is PDE5A (purified recombinant PDE5) (Homo sapiens, UniProt O76074). In words: Recombinant PDE isozyme assay. The class given is biochemical. The method in brief:
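IMAP fluorescence polarization assay run on recombinant enzyme per kit instructions. Substrates: TAMRA-cGMP or fluorescein-cAMP, each at 50 nmol/L final. Hydrolysed cyclic nucleotide binds immobilized metal coordination complexes, raising polarization.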

In another assay the target is PDE11A (Homo sapiens, UniProt Q9HCR9). In words: Recombinant PDE isozyme assay. The class given is biochemical. The method in brief: as §2
PDE11A, sequence (Q9HCR9 whole entry): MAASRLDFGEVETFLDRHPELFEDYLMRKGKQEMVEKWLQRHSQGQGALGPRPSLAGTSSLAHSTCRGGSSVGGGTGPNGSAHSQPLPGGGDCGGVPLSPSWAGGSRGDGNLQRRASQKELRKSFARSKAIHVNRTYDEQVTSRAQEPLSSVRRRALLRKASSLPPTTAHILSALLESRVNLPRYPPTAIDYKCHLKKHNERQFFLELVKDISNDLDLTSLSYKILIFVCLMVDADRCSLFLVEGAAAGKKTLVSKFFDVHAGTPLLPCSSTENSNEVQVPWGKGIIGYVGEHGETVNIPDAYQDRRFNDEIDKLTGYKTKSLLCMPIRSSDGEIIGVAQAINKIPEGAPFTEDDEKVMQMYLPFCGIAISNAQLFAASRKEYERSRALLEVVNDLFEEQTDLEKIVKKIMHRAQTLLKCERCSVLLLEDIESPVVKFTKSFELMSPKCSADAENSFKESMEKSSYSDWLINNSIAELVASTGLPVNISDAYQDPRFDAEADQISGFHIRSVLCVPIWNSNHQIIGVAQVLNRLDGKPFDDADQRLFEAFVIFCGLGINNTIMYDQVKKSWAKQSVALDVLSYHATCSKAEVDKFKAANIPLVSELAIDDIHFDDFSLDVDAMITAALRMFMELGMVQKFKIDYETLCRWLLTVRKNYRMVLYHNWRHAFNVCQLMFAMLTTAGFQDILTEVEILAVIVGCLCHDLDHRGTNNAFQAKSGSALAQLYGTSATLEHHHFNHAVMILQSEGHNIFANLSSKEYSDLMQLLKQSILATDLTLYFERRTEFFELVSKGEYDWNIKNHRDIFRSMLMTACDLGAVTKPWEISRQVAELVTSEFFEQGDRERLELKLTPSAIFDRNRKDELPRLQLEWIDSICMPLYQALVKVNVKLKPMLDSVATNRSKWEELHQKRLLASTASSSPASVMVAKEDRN
The target in the next assay is PDE1B (Homo sapiens, UniProt Q01064). In words: Recombinant PDE isozyme assay. The format is biochemical. The method in brief:
as §2

In a further assay the target is PDE4B (Homo sapiens, UniProt Q07343). Description: Recombinant PDE isozyme assay. The class given is biochemical. Summed up: as §2
The next assay addresses purified ovine COX-2 (Ovis aries, UniProt P79208). Description: COX-2 colorimetric activity assay. The format is biochemical.
Assay [13] has as its system total cGMP hydrolysis in HT-29 whole-cell lysates. In words: cGMP PDE activity in tumor cell lysate. The format is biochemical, human. To be noted: read-out: total cGMP hydrolysis IC50; HT-29 whole-cell lysate. The method in brief:
(§4)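 HT-29 cells were lysed in PDE activity buffer (20 mmol/L Tris-acetate, 5 mmol/L Mg acetate, 1 mmol/L EGTA, 1.0% Triton X-100, 50 mmol/L NaF, protease inhibitors, pH 7.4). Lysate protein was titrated to the mid portion of the activity curve.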

Assay [14] deals with PKG (VASP phosphorylation) in HT-29 cells. Description: PKG activation. The class given is cell-based, human. Conditions: HT-29, 5 μmol/L; remained elevated for 5 hours.
The subject of assay [15] is total cAMP hydrolysis in HT-29 whole-cell lysates. Description: cAMP PDE activity in tumor cell lysate. The format is biochemical, human. To be noted: read-out: total cAMP hydrolysis IC50; HT-29 whole-cell lysate. Summed up:
as §4

The test system of another assay is tumor cell growth. To be noted: cited from earlier work.
Another assay concerns PDE5. Conditions: cited from earlier work.

Read-outs that look alike come from different tables or passages of the source. A value given as a limit tells only on which side of the number the result lay.

PDE1B, sequence (Q01064 whole entry): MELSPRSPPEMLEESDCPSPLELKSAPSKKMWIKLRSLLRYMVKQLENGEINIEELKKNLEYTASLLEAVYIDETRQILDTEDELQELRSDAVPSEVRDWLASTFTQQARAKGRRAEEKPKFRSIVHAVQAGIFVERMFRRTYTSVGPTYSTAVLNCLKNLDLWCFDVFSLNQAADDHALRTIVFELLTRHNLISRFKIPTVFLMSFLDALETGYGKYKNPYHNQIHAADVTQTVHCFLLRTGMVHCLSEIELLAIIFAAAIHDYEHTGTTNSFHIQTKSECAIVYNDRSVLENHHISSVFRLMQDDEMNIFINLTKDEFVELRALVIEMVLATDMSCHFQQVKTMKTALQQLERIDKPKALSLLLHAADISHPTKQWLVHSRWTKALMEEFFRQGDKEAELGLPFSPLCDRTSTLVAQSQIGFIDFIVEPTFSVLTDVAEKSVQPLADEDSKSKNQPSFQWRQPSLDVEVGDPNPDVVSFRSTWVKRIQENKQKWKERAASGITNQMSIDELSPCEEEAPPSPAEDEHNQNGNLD

Take `Nc1nc2c(nc(Br)n2[C@@H]2O[C@@H]3COP(=O)(O)O[C@H]3[C@H]2O)c(=O)[nH]1` [8-bromo-cGMP]: in assay [1], the “effect on β-catenin levels” value is “suppress β-catenin levels”.
In the case of `CC1=C(CCNCc2ccccc2)c2cc(F)ccc2/C1=C\c1ccc([S+](C)[O-])cc1` (stereo not drawn) [SBA, (Z)-N-benzyl-2-(5-fluoro-2-methyl-1-(4-(methylsulfinyl)benzylidene)-1H-inden-3-yl)ethanamine], the “effect on intracellular cGMP (luminescence)” value in assay [2] was “rapid and sustained increase in luminescence”. Moreover, the 50% inhibitory concentration (IC50) was above 100 µM at PDE1C; above 100 µM on PDE1C (read-out: cAMP IC50, PDE 1C, cAMP substrate); above 100 µM on PDE1A; above 100 µM on PDE1A (read-out: cAMP IC50, PDE 1A, cAMP substrate); above 100 µM at PDE7A; above 200000 nM against purified ovine COX-1. The IC50 was 3 to 5 µM in [4]; above 100 µM on PDE2A; above 100 µM at PDE2A (read-out: cAMP IC50, PDE 2A, cAMP substrate); above 100 µM on PDE3B; above 100 µM on PDE3B (read-out: cAMP IC50, PDE 3B, cAMP substrate); 5 µM in the assay on HT-29 colon tumor cells. Besides, the half-maximal inhibitory concentration (IC50) is above 100 µM at PDE9A; above 100 µM at PDE3A; above 100 µM on PDE3A (read-out: cAMP IC50, PDE 3A, cAMP substrate); above 100 µM on PDE6C; 5 µM in [10]; 33 µM in assay [11] (Homo sapiens, read-out: growth inhibition IC50). The half-inhibitory concentration (IC50) at PDE8A was above 100 µM; in assay [12] it was 9 µM; at PDE11A, above 100 µM; on PDE11A (read-out: cAMP IC50, PDE 11A, cAMP substrate), above 100 µM; on PDE1B, above 100 µM; at PDE1B (read-out: cAMP IC50, PDE 1B, cAMP substrate), above 100 µM. The IC50 at PDE4B is 75 µM; against purified ovine COX-2, above 200 µM; in [13], 8 µM; in assay [15] it was above 200 µM. For the same compound, in assay [3] (50 μmol/L), the “apoptotic (TUNEL-positive) cells” value is 75%. Also, the expression of survivin entry in the assay on survivin in HT-29 cells is on record as “decreased”. Further, the “time to reduced nuclear levels of β-catenin” value in assay [5] is at most 1 h. Also, the “suppression of PGE2 production” value in assay [6] (LPS 10 μg/mL, 24 hours treatment) was “ineffective”. Also, the “levels of cleaved caspase-3” value in [7] is listed as “increased”. Moreover, the inhibition at 50 µM in assay [8] amounted to 86%. In addition, in assay [9], the “β-catenin–mediated Tcf transcriptional activity” value is on record as “significant decrease”. Moreover, the “fold higher IC50 in FHC than in colon tumor cell lines” value in assay [11] (FHC vs HT-29 and HCT 116) is recorded as above 6 fold. The “time to increased phospho-VASP levels” value in assay [14] was at most 1 h.
As for `CCCc1nn(C)c2c(=O)[nH]c(-c3cc(S(=O)(=O)N4CCN(C)CC4)ccc3OCC)nc12` [sildenafil], the “tumor cell growth inhibitory activity” value in the assay on tumor cell growth is “completely inactive”.
On to `CSc1ccc(/C=C2/C(C)=C(CC(=O)O)c3cc(F)ccc32)cc1` [sulindac sulfide, Sulindac sulfide, reference compound], for which the “apoptotic (TUNEL-positive) cells” value in [3] (100 μmol/L) was determined as 12%. For the same compound, the IC50 was 2000 nM at purified ovine COX-1 (read-out: COX-1 inhibition IC50, purified ovine COX-1); 90 to 120 µM in assay [4]; 700 nM in assay [6] (Homo sapiens, U-937, 24 h, read-out: suppression of PGE2 production IC50); 49 µM in [13]; 133 µM in assay [15].
As for `CN1CC(=O)N2[C@H](c3ccc4c(c3)OCO4)c3[nH]c4ccccc4c3C[C@@H]2C1=O` [tadalafil], the “concentrations required to inhibit tumor cell growth” value in the assay with tumor cell growth is reported as “micromolar levels”. In addition, the “concentrations required to inhibit PDE5 in cell-free assays” value in the assay on PDE5 was “nanomolar levels”.
